Activity calls are given as the source filed them. The rule behind the calls is not given here.
Key:
[1] = Inhibition of human DMT1B-IRE expressed in CHO cells assessed as blockage of ferrous influx after 20 mins by calcein fluorescence quenching method; assay type: cell-based
Outline: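 Calcein fluorescence quench assay for DMT1 (conditions detailed in supplementary data); IC50s are the average of at least two independent determinations.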

[2] = target: T1, Natural resistance-associated macrophage protein 1 (Homo sapiens, UniProt P49279); experiment: Inhibition of NRAMP1 expressed in CHO cells; assay type: cell-based
T1 sequence (P49279 whole entry): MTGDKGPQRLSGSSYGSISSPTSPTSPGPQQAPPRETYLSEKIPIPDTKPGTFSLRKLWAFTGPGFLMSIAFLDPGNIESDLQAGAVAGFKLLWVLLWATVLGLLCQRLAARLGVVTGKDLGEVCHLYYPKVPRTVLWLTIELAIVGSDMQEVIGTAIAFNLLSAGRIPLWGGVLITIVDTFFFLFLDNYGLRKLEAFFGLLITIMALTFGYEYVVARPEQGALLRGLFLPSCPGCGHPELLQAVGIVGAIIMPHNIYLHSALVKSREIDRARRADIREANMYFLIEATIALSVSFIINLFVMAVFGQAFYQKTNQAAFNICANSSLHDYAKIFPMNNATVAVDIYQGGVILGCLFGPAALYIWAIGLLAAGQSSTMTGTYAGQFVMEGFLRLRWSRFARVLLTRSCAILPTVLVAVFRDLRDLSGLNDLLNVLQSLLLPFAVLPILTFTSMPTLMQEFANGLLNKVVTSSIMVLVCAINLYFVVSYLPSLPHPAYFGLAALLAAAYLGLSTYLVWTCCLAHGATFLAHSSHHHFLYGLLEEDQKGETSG

[3] = Apparent permeability across apical to basolateral side in human Caco2 cells; assay type: ADME, cell-based; conditions: Caco-2
Outline: (§1)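 Caco-2 cell monolayers; apparent permeability measured in both directions (apical→basolateral and basolateral→apical); […].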

[4] = Apparent permeability across basolateral to apical side in human Caco2 cells; assay type: ADME, cell-based; conditions: Caco-2; outline: as §1
Rattus norvegicus [5] = experiment: Inhibition of intestinal iron uptake in acute weanling rat model of iron hyperabsorption assessed as decrease of serum iron level at 25 mg/kg, po administered after 1 hr post iron challenge; assay type: functional, organism-based; design: dose 25 mg/kg
Outline: (§2)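 Anemic conscious rats ([…], serum iron <50 µg/dL); test article dosed po in 5% DMSO, 10% EtOH, 30% PEG400, 35% propylene glycol, 20% water; 1 h later oral challenge of 1 mg/kg Fe2+ as ferrous sulfate; serum iron measured 1 h after challenge; 8 animals per group, mean ± SEM; one-way ANOVA with Dunnett's test versus vehicle group.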

Rattus norvegicus [6] = experiment: Inhibition of intestinal iron uptake in acute weanling rat model of iron hyperabsorption assessed as decrease of serum iron level at 50 mg/kg, po administered after 1 hr post iron challenge; assay type: functional, organism-based; design: dose 50 mg/kg; outline: as §2
Rattus norvegicus [7] = experiment: Inhibition of intestinal iron uptake in po dosed acute weanling rat model of iron hyperabsorption assessed as decrease of serum iron level administered after 1 hr post iron challenge; assay type: functional, organism-based; outline: as §2
Rattus norvegicus [8] = experiment: Toxicity in acute weanling rat model at 25 to 50 mg/kg, po; assay type: organism-based; design: dose 25-50 mg/kg, route oral; conditions: in vivo
Outline: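 Rats in the acute iron hyperabsorption study (anemic, conscious) dosed po at 25 or 50 mg/kg in 5% DMSO, 10% EtOH, 30% PEG400, 35% propylene glycol, 20% water; clinical observations recorded during the study.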

Rattus norvegicus [9] = experiment: Inhibition of intestinal iron uptake in acute weanling rat model of iron hyperabsorption assessed as decrease of serum iron level at 50 mg/kg, po administered after 1 hr post iron challenge relative to control; assay type: functional; outline: as §2

SMILES | IC50 [1] [nM] | IC50 [2] [µM] | Papp A→B [3] [×10⁻⁶ cm/s] | Papp B→A [4] [×10⁻⁶ cm/s] | inhibition (Rattus norvegicus [5]) | inhibition (Rattus norvegicus [6]) | inhibition (Rattus norvegicus [7]) | Activity (Rattus norvegicus [8]) | fold change (FC) (Rattus norvegicus [9])
N=C(N)SCc1ccccc1C(=O)c1ccc(F)cc1CSC(=N)N | 580 | > 10 | – | – | – | – | – | – | –
N=C(N)SCc1cccc2sc3cccc(CSC(=N)N)c3c12 | 5040 | > 10 | – | – | – | – | – | – | –
Br.N=C(N)SCc1cc(F)ccc1Sc1ccc(F)cc1CSC(=N)N | 150 | > 10 | 0.4 | 0.4 | – | – | – | – | –
Br.N=C(N)SCc1ccccc1Sc1ccc(F)cc1CSC(=N)N | 150 | > 10 | 0.3 | 0.2 | – | – | – | – | –
Br.N=C(N)SCc1cc(F)ccc1Sc1cc(F)c(F)cc1CSC(=N)N | 600 | > 10 | < 0.1 | 0.2 | – | – | – | – | –
Br.Cc1ccc(Sc2ccccc2CSC(=N)N)c(CSC(=N)N)c1 | 490 | > 10 | 1.5 | 1.4 | – | – | – | – | –
COc1ccc(Sc2ccccc2CSC(=N)N)c(CSC(=N)N)c1 | 1440 | > 10 | – | – | – | – | – | – | –
Br.N=C(N)SCc1cccc2c1sc1c(CSC(=N)N)cccc12 | 260 | > 10 | < 0.1 | < 0.1 | – | – | – | – | –
N=C(N)SCc1ccccc1C(=O)c1ccc(Cl)cc1CSC(=N)N | 2920 | > 10 | – | – | – | – | – | – | –
N=C(N)SCc1cc(Cl)ccc1Sc1ccc(Cl)cc1CSC(=N)N | 3020 | > 10 | – | – | – | – | – | – | –
Br.N=C(N)SCc1cccc2c1oc1c(CSC(=N)N)cccc12 | 50 | > 10 | < 0.1 | 0.2 | – | – | – | – | –
Br.N=C(N)SCc1cccc2c1-c1c(CSC(=N)N)cccc1-2 | 100 | > 10 | < 0.1 | 0.4 | – | – | – | – | –
Br.N=C(N)SCc1cc(F)ccc1Oc1ccc(F)cc1CSC(=N)N | 320 | > 10 | < 0.1 | 0.2 | – | – | – | – | –
Br.N=C(N)SCc1cc(F)ccc1Sc1ccc([N+](=O)[O-])cc1CSC(=N)N | 80 | > 10 | 0.1 | 0.2 | Active | Active | Dose-dependent effect | Non-toxic | –
N=C(N)SCc1ccccc1Oc1cc(Cl)ccc1CSC(=N)N | 15000 | > 10 | – | – | – | – | – | – | –
N=C(N)SCc1cccc2c1oc1c(CSC(=N)N)cc(F)cc12 | 20 | > 10 | – | – | – | – | – | – | –
N=C(N)SCc1cccc2c1sc1c(CSC(=N)N)cc(F)cc12 | 90 | > 10 | – | – | – | – | – | – | –
CN(c1ccccc1CSC(=N)N)c1ccccc1CSC(=N)N | 730 | > 10 | – | – | – | – | – | – | –
Br.N=C(N)SCc1c(Cl)ccc2c1oc1c(CSC(=N)N)c(Cl)ccc12 | 270 | > 10 | < 0.1 | 0.4 | – | – | – | – | –
Br.N=C(N)SCc1cc(F)ccc1Sc1ccc(C(F)(F)F)cc1CSC(=N)N | 690 | > 10 | 0.1 | 3.8 | – | – | – | – | –
Cc1cccc(CSC(=N)N)c1Sc1ccccc1CSC(=N)N | 3770 | > 10 | – | – | – | – | – | – | –
Br.N=C(N)SCc1ccccc1Sc1ccccc1CSC(=N)N | 180 | > 10 | 0.1 | 1.4 | – | Active | Dose-dependent effect | Non-toxic | –
N=C(N)SCc1cccc2c1-c1c(CSC(=N)N)cccc1C2=O | > 15000 | > 10 | – | – | – | – | – | – | –
N=C(N)SCc1cc(F)ccc1Sc1c(CSC(=N)N)cccc1[N+](=O)[O-] | 4150 | > 10 | – | – | – | – | – | – | –
Cc1cc(C)c(CSC(=N)N)c(C)c1CSC(=N)N | 290 | – | 0.9 | 1.2 | – | – | – | – | –

SMILES | IC50 [1] [nM] | IC50 [2] [µM] | Papp A→B [3] [×10⁻⁶ cm/s] | Papp B→A [4] [×10⁻⁶ cm/s] | inhibition (Rattus norvegicus [5]) | inhibition (Rattus norvegicus [6]) | inhibition (Rattus norvegicus [7]) | Activity (Rattus norvegicus [8]) | fold change (FC) (Rattus norvegicus [9])
Br.N=C(N)SCc1c(Br)ccc2c1oc1c(CSC(=N)N)c(Br)ccc12 | 110 | > 10 | 0.2 | 0.1 | – | – | – | – | –
N=C(N)SCc1ccccc1C(=O)c1cc(Cl)ccc1CSC(=N)N | 5200 | > 10 | – | – | – | – | – | – | –
Br.N=C(N)SCc1cccc2c1C(=O)c1c(CSC(=N)N)cccc1-2 | 580 | > 10 | 0.4 | 0.3 | – | – | – | – | –
N=C(N)SCc1ccccc1C(=O)c1cc(F)ccc1CSC(=N)N | 2020 | > 10 | – | – | – | – | – | – | –
Br.N=C(N)SCc1cccc2c1sc1c(CSC(=N)N)c(Br)ccc12 | 750 | > 10 | 1.3 | 0.2 | – | – | – | – | –
Br.N=C(N)SCc1cc(F)cc2c1sc1c(CSC(=N)N)cc(Cl)cc12 | 40 | > 10 | 0.5 | 0.2 | – | – | – | – | –
N=C(N)SCc1ccccc1Oc1ccc(Cl)cc1CSC(=N)N | 1130 | > 10 | – | – | – | – | – | – | –
N=C(N)SCc1ccccc1Sc1ccc(N)cc1CSC(=N)N | 910 | > 10 | – | – | – | – | – | – | –
Br.N=C(N)SCc1ccccc1Oc1ccccc1CSC(=N)N | 340 | > 10 | 0.1 | 0.2 | Active | Active | Dose-dependent effect | Non-toxic | 8
N=C(N)SCc1cccc2c1Oc1c(CSC(=N)N)cccc1S2 | 150 | > 10 | – | – | – | – | – | – | –
Br.COc1ccc(Sc2ccc(F)cc2CSC(=N)N)c(CSC(=N)N)c1 | 530 | > 10 | 2.4 | 2.4 | – | – | – | – | –
N=C(N)SCc1cc(Cl)ccc1Oc1ccc([N+](=O)[O-])cc1CSC(=N)N | 2890 | > 10 | – | – | – | – | – | – | –
Br.CN(C)S(=O)(=O)c1ccc(Sc2ccc(F)cc2CSC(=N)N)c(CSC(=N)N)c1 | 950 | > 10 | < 0.1 | 0.1 | – | – | – | – | –
Br.N=C(N)SCc1c(F)ccc2c1oc1c(CSC(=N)N)c(F)ccc12 | 90 | > 10 | 5 | 1 | – | – | – | – | –
Cc1ccc(CSC(=N)N)c(Sc2ccc(F)cc2CSC(=N)N)c1 | 1450 | > 10 | – | – | – | – | – | – | –
Br.N=C(N)SCc1ccccc1Sc1cc(F)c(F)cc1CSC(=N)N | 320 | > 10 | 1.3 | 1.4 | – | – | – | – | –
Br.N=C(N)SCc1ccccc1Sc1cc(F)ccc1CSC(=N)N | 510 | > 10 | 0.3 | 0.2 | – | – | – | – | –
Br.N=C(N)SCc1cc(F)ccc1Oc1cc(Cl)ccc1CSC(=N)N | 340 | > 10 | 0.2 | 0.9 | – | – | – | – | –
Br.CS(=O)(=O)c1ccc(Sc2ccc(F)cc2CSC(=N)N)c(CSC(=N)N)c1 | 290 | > 10 | < 0.1 | 0.1 | – | – | – | – | –
Br.N=C(N)SCc1ccccc1C(=O)c1cc([N+](=O)[O-])ccc1CSC(=N)N | 370 | > 10 | 0.1 | 0.7 | – | – | – | – | –
Br.N=C(N)SCc1c(Br)ccc2c1sc1c(CSC(=N)N)c(Br)ccc12 | 860 | > 10 | 4 | 2 | – | – | – | – | –
N=C(N)SCc1cc(F)ccc1Oc1ccc([N+](=O)[O-])cc1CSC(=N)N | 160 | > 10 | – | – | – | – | – | – | –
Br.N=C(N)SCc1cc(F)ccc1Oc1cc(F)ccc1CSC(=N)N | 840 | > 10 | < 0.1 | 0.4 | – | – | – | – | –
N=C(N)SCc1cccc2cc3cccc(CSC(=N)N)c3nc12 | 290 | > 10 | 0.2 | 0.5 | – | – | – | – | –
